pIC50: −log10 of the molar value. Calls of active or inactive are those of the source. The rule behind the calls is not given here.
What was measured:
[1] = system: ASPC1; test: Anticlonogenic activity against human Aspc-1 cells at 2 uM after 21 days by crystal violet staining based assay relative to control; format: functional; conditions: ASPC1, 504 h
Method in brief: (§1)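 Anchorage-dependent colony formation: AsPC-1 cells seeded at 1000 cells/well in six-well plates and treated with compound. Colony formation is expressed as percent of vehicle treatment. Mean ± SD from at least three independent experiments, each in duplicate.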

[2] = molecular target: T1, Glutaminase liver isoform, mitochondrial (Homo sapiens, UniProt Q9UI32); test: Inhibition of recombinant human His-tagged GAB (P56 to V602 residues) expressed in Escherichia coli C41(DE3)pLysS using glutamine as substrate preincubated for 10 mins followed by substrate addition measured after 60 mins by glutamate dehydrogenase coupled enzyme assay
T1 sequence (Q9UI32 whole entry): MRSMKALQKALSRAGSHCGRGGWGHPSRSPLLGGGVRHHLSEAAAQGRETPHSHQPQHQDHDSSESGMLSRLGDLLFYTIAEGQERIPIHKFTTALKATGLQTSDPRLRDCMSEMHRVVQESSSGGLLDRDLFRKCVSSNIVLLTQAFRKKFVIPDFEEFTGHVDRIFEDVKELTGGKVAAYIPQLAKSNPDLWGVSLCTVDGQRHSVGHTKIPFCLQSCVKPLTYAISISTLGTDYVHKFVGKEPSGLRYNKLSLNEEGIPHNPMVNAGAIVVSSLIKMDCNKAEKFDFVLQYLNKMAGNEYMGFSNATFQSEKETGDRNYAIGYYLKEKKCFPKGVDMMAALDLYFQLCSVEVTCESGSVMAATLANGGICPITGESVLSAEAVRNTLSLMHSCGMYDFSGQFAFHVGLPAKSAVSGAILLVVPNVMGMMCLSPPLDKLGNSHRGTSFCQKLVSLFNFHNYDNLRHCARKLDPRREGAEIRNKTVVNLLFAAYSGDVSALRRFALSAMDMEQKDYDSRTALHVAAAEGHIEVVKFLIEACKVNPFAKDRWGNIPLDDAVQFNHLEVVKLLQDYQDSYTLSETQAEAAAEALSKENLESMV

[3] = system: MDA-MB-231; test: Growth inhibition of human MDA-MB-231 cells after 72 hrs by MTS assay; format: functional, cell-based; conditions: MDA-MB-231, 72 h
Method in brief: (§2)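 Growth inhibition by MTS viability read-out. Cells seeded in 96-well plates at 4000/well (AsPC-1) or 8500/well (MDA-MB-231). Mean ± SD from at least three independent experiments, each in duplicate.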

[4] = molecular target: T2, Peroxisome proliferator-activated receptor alpha (Homo sapiens) (UniProt Q07869); test: Transactivation of GAL4-DBD fused human PPARalpha LBD (193 to 469 residues) expressed in African green monkey CV1 cells after 18 to 24 hrs by luciferase reporter gene assay; format: cell-based
T2 sequence (whole entry): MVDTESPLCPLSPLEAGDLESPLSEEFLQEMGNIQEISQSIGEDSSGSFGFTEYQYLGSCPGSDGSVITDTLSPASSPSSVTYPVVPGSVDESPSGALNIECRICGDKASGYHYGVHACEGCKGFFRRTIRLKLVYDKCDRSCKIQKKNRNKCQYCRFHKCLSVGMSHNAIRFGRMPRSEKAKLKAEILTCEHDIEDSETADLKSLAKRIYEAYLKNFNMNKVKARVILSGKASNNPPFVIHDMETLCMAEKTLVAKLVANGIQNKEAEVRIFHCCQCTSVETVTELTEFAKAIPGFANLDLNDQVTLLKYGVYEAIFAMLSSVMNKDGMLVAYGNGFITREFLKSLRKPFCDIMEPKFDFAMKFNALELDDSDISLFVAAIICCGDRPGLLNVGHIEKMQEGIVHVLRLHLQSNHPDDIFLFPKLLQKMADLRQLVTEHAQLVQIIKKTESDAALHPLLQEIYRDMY

[5] = system: ASPC1; test: Anticlonogenic activity against human Aspc-1 cells at 10 uM after 21 days by crystal violet staining based assay relative to control; format: functional; conditions: ASPC1, 504 h; method in brief: as §1
[6] = molecular target: T3, Glutaminase kidney isoform, mitochondrial (Homo sapiens, UniProt O94925); test: Inhibition of recombinant human MCF7 cells derived His-tagged GAC (L123 to S598 residues) expressed in Escherichia coli C41(DE3)pLysS using glutamine as substrate preincubated for 10 mins followed by substrate addition measured after 60 mins by glutamate dehydrogenase coupled enzyme assay
T3 sequence (O94925 whole entry): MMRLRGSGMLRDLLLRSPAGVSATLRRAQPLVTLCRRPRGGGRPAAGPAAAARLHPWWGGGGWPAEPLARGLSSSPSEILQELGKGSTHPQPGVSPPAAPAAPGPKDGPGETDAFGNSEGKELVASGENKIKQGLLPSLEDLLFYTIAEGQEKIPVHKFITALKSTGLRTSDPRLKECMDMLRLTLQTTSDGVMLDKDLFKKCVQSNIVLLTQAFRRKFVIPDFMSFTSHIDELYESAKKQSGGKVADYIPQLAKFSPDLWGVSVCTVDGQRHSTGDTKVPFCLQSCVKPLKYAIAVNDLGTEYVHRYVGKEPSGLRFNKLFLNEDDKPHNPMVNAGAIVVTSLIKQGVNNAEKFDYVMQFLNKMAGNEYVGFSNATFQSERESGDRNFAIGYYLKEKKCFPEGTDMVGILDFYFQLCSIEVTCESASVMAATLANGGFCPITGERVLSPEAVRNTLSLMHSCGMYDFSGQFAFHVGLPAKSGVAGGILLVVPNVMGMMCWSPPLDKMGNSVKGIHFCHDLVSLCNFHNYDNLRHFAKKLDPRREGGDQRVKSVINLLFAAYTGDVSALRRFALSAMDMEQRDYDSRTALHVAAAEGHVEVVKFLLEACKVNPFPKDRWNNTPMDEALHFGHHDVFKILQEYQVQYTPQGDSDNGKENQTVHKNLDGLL
Method in brief: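 Human GAC cloned from MCF7 cDNA into pET28a(+) as a His-tagged construct. Expressed in E. coli C41(DE3)pLysS in Terrific Broth with kanamycin, induced with 1 mM IPTG for 6 h at 25 °C. Purified on Ni2+ resin with 500 mM imidazole elution and exchanged into 50 mM NaH2PO4, 50 mM Tris-HCl pH 8.0, 2 mM DTT, 50% glycerol. Activity measured by two-step glutaminase assay.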

[7] = molecular target: T3, Glutaminase kidney isoform, mitochondrial; test: Inhibition of recombinant human His-tagged KGA (L123 to L669 residues) expressed in Escherichia coli BL21(DE3)pLysS using glutamine substrate preincubated for 10 mins followed by substrate addition measured after 60 mins by glutamate dehydrogenase coupled enzyme assay
[8] = system: ASPC1; test: Growth inhibition of human Aspc-1 cells after 72 hrs by MTS assay; format: functional, cell-based; conditions: ASPC1, 72 h; method in brief: as §2
[9] = organism: Homo sapiens; test: Selectivity index, ratio of IC50 for recombinant human His-tagged GAB (P56-V602 residues) expressed in Escherichia coli C41(DE3)pLysS to IC50 for recombinant human His-tagged KGA (L123 to L669 residues) expressed in Escherichia coli BL21(DE3)pLysS
[10] = organism: Homo sapiens; test: Selectivity ratio of IC50 for recombinant human His-tagged KGA K507A mutant expressed in Escherichia coli BL21(DE3)pLysS to IC50 for human His-tagged KGA (L123 to L669 residues) expressed in Escherichia coli BL21(DE3)pLysS

SMILES	inhibition at 2 µM [1] [%]	pIC50 [2]	pIC50 [3]	Activity [4]	inhibition at 10 µM [5] [%]	pIC50 [6]	pIC50 [7]	pIC50 [8]	Ratio IC50 [9]	Ratio IC50 [10]
O=C1NC(=O)/C(=C/c2ccc(-c3ccc(-n4c(-c5cccs5)cc(/C=C5\SC(=O)NC5=O)c4-c4cccs4)cc3)cc2)S1	64	6.99	4.54	inactive	87	7.31	7.30	4.83	2	
Cc1cc(/C=C2\SC(=O)NC2=O)c(C)n1-c1ccc(-c2ccc(/C=C3\SC(=O)NC3=O)c(Cl)c2)cc1	18	5.38	< 4.30	inactive	51	6.59	7.24	< 4.30	74	4.7
Cc1cc(/C=C2\SC(=O)NC2=O)c(C)n1-c1ccc(-c2ccc(/C=C3\SC(=O)NC3=O)cc2)cc1	13	5.93	4.38		59	6.42	6.99	4.46	12	10.2
